Source: publication PMC6403082 (International Journal of Neuropsychopharmacology, 2018)
Where two headings read alike, the source gives them in different places. Peptide text beside a SMILES is read from it.

Legend:
NMDA, MK-801 = assay: Radioligand displacement, NMDA MK-801 site; assay type: binding; details: 30 μM test compound; inhibition >50% considered meaningful
NMDA, PCP = assay: Radioligand displacement, NMDA PCP site; assay type: binding; details: 30 μM test compound
NMDA, polyamine = assay: Radioligand displacement, NMDA polyamine site; assay type: binding; details: 30 μM test compound
NMDA, glutamate = assay: Radioligand displacement, NMDA glutamate site; assay type: binding; details: 30 μM test compound
NMDA, glycine = NMDA, glycine (Homo sapiens, UniProt Q05586); assay: Radioligand displacement, NMDA glycine site; assay type: binding; details: 30 μM test compound
[1] = tested on: NMDAR in rat primary cortical neurons; assay: Intracellular Ca2+ influx; assay type: cell-based; details: for Effect on 10 μM NMDA-induced calcium response: 300 μM 7-CK or 10 μM MDL; for EC50: rat primary cortical neurons
[2] = tested on: NMDAR current in rat cortical slices; details: 100 μM 7-CK; ref Kemp et al., 1988; cited from earlier work
[3] = biological target: mutant NR1-NR2B receptors (NR1 F484A/T518L) (Homo sapiens, UniProt Q05586+Q13224, F484A/T518L); assay: [3H] MK-801 binding at glycine-site mutant NR1-NR2B; assay type: biochemical; details: NR1 F484A/T518L loss-of-function glycine-site mutant vs wild-type NR1-NR2B
Chain of mutant NR1-NR2B receptors (NR1 F484A/T518L) (Q13224 27-1484, other chains not shown): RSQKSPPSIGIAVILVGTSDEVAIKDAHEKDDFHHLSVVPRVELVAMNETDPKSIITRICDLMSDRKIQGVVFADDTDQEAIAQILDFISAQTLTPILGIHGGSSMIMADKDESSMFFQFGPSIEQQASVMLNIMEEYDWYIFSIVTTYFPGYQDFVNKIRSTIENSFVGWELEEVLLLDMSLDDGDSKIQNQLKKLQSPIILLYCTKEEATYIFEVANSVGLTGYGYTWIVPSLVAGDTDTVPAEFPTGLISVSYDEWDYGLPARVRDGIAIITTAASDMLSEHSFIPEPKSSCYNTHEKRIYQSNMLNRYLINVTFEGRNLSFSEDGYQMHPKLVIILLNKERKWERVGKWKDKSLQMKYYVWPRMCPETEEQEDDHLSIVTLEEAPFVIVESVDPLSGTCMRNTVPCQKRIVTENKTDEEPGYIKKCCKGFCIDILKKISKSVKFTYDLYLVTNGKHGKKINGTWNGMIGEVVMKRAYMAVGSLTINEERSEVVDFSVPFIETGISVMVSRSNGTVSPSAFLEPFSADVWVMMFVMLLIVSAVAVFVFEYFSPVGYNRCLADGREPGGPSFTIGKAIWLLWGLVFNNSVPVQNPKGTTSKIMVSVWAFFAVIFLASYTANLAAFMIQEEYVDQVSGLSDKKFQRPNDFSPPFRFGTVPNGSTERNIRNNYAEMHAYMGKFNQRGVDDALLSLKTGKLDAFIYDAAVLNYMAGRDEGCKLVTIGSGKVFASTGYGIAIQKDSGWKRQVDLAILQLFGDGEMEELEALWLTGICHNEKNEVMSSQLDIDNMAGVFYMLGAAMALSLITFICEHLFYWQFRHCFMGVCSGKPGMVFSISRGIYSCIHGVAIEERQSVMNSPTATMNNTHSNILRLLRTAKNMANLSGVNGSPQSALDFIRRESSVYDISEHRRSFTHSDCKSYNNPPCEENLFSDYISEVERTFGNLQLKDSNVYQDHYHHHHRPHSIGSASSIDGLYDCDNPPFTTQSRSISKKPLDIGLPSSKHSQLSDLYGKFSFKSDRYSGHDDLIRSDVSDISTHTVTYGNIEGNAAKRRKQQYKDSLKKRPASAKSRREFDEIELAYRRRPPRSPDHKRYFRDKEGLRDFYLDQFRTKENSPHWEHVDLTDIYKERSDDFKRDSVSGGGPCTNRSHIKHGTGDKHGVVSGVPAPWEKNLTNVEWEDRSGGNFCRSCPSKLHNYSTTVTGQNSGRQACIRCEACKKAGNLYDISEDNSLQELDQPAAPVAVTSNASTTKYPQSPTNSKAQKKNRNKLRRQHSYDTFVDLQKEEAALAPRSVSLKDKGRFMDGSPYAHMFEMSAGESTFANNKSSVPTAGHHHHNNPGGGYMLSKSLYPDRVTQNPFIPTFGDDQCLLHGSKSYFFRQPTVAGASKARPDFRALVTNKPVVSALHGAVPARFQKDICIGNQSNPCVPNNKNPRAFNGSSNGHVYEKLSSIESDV
Outline: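 Crude membranes from transiently transfected HEK cells (NR1-NR2B, wild-type or NR1 F484A/T518L glycine-site mutant), washed in 10 mM Tris·acetate pH 7.4, homogenised, pelleted at 51 500 × g, all at 4°C. […] Then […] [3H] MK-801 (22.5 Ci/mmol) added for 15 min (nonequilibrium), and filtered. n = 18, 2-tailed t test.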

[4] = mPFC microdialysis of rapastinel; assay type: in vivo; details: rat, sc
Outline: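 Freely moving rats had guide cannulae implanted in mPFC (AP +3.2, L +0.5, V −1.5 mm from bregma/dura). After 7 days of recovery, a probe was inserted (3-mm membrane, 50 kDa cutoff) and perfused with aCSF at 1 μL/min (148 NaCl, 4 KCl, 0.8 MgCl2, 1.4 CaCl2, 1.2 Na2HPO4, 0.3 NaH2PO4 mM; pH 7.2). Test compound was given s.c. in sterile saline.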

[5] = biological target: mutant NR2B (R393E) NMDAR in HEK293 cells (Homo sapiens, UniProt Q05586+Q13224, R393E); assay: Intracellular calcium response in HEK cells, NR2B R393E; assay type: cell-based
Chain of mutant NR2B (R393E) NMDAR in HEK293 cells (Q13224 27-1484 R393E, other chains not shown): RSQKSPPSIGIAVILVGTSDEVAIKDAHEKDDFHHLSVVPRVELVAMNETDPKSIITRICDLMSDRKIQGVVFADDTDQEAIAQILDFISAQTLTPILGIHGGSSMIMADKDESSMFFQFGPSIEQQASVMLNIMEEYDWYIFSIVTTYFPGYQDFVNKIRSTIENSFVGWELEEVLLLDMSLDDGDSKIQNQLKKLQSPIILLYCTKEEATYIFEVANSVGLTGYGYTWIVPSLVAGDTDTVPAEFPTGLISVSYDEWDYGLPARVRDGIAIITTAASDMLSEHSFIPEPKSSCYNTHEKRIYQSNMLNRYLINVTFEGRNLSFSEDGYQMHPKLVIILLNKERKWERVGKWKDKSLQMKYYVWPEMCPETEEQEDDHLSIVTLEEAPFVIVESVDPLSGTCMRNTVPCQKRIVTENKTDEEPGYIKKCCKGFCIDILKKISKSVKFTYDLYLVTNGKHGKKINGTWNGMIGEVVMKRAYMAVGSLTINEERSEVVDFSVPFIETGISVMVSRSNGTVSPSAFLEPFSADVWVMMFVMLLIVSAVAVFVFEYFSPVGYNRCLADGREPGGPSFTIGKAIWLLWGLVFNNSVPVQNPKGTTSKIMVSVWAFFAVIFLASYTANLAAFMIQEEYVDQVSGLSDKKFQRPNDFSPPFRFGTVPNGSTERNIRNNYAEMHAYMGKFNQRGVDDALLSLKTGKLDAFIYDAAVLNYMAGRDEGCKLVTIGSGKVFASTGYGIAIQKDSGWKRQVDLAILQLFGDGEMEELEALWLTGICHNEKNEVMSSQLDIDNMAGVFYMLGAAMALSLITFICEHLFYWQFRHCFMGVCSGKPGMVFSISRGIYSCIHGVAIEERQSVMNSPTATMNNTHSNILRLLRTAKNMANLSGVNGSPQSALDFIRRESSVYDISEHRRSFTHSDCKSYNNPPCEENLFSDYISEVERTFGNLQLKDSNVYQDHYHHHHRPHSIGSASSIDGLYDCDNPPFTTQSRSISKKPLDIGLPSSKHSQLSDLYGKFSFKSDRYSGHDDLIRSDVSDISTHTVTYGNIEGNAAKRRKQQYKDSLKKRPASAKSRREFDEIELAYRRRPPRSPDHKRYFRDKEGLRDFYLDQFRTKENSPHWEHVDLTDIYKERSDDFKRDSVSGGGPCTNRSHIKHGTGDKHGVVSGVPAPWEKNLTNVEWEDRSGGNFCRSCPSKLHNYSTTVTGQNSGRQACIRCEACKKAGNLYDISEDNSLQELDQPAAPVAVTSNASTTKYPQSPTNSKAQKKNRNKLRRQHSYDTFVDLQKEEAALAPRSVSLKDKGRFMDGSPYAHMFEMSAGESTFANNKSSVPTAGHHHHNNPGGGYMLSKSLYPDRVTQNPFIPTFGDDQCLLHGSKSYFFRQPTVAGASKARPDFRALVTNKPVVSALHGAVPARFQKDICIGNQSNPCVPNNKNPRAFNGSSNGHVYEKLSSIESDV

Compound: CNC1(c2ccccc2Cl)CCCCC1=O (racemic) [(R,S)-ketamine]
- NMDA, MK-801(%) radioligand displacement (NMDA, MK-801): 96%
- NMDA, PCP (%) radioligand displacement (NMDA, PCP): 94%
- NMDA, polyamine (%) radioligand displacement (NMDA, polyamine): −16%
- NMDA, glutamate (%) radioligand displacement (NMDA, glutamate): −5%
- NMDA, glycine (%) radioligand displacement (NMDA, glycine): 17%

Compound: O=C(O)c1cc(O)c2ccc(Cl)cc2n1 [7-CK, 7-chlorokynurenic acid]
- Effect on 10 μM NMDA-induced calcium response [1]: completely abolished
- Effect on NMDAR current in rat cortical slices [2]: completely blocked

Compound: N[C@H](CCCP(=O)(O)O)C(=O)O [(2R)-amino-5-phosphonopentanoate]
- Effect on calcium response to NMDA + rapastinel + 7-CK ([1]; 100 μM co-infused): inhibited the calcium response

Compound: N[C@H](CO)C(=O)O [D-serine]
- EC50 ([1]; read-out: EC50, [Ca2+]i mobilization (D-serine)): 290 nM

Compound: NCC(=O)O [Glycine, glycine]
- Enhancement of [3H] MK-801 binding at mutant receptors [3]: failed to enhance

Compound: O=C(O)/C(=C/c1c(C(=O)O)[nH]c2cc(Cl)cc(Cl)c12)c1ccccc1 [MDL]
- Block of NMDAR activation by 10 μM NMDA and 100 μM D-serine ([1]; 10 μM MDL, n = 5): −98.5 ± 0.2%
- Effect on 10 μM NMDA-induced calcium response [1]: completely abolished

Compound: CN[C@H](CC(=O)O)C(=O)O [NMDA, N-methyl-D-aspartate]
- EC50 ([1]; read-out: EC50, [Ca2+]i mobilization (NMDA)): 2800 nM

Compound: CN[C@@]1(c2ccccc2Cl)CCCCC1=O [R-ketamine]
- NMDA, MK-801(%) radioligand displacement (NMDA, MK-801): 89%
- NMDA, PCP (%) radioligand displacement (NMDA, PCP): 88%
- NMDA, polyamine (%) radioligand displacement (NMDA, polyamine): 1%
- NMDA, glutamate (%) radioligand displacement (NMDA, glutamate): 6%
- NMDA, glycine (%) radioligand displacement (NMDA, glycine): −5%

Compound: C[C@@H](O)[C@H](N)C(=O)N1CCC[C@H]1C(=O)N1CCC[C@H]1C(=O)N[C@H](C(N)=O)[C@@H](C)O [Rapastinel] (H-TPPT-NH2)
- level at time molar ([4]; brain (mPFC) microdialysate, 10 mg/kg): ~30 nM
- Tmax ([4]; in vivo): ~20 min
- half-life ([4]; in vivo): ~20 min

Compound: CN[C@]1(c2ccccc2Cl)CCCCC1=O [S-ketamine]
- NMDA, MK-801(%) radioligand displacement (NMDA, MK-801): 98%
- IC50 ([1]; read-out: IC50, inhibition of NMDAR-mediated [Ca2+]i accumulation): ~1000 nM
- NMDA, PCP (%) radioligand displacement (NMDA, PCP): 84%
- NMDA, polyamine (%) radioligand displacement (NMDA, polyamine): −17%
- NMDA, glutamate (%) radioligand displacement (NMDA, glutamate): −6%
- NMDA, glycine (%) radioligand displacement (NMDA, glycine): 0%

Compound: N[C@@H](CCC(=O)O)C(=O)O [glutamate]
- Receptor activation, % of 1 μM glutamate, mutated NR2B (R393E) [5]: 22.6 ± 1.2%
